Assay results of several laboratories.
Lines come from different studies, so protocols differ. Values after ≈ are worked out from the molar mass of the structure shown.

Structure (SMILES) | tested on | test | system | setting | endpoint | result
CC(C)[C@H](NC(=O)[C@H](CCCNC(=N)N)NC(=O)N[C@@H](Cc1ccccc1)C(=O)O)C(=O)N[C@H](C=O)CCCNC(=N)N | Human coronavirus 229E | viral replication | Huh7.5 |  | IC50 | 1570 nM
COc1ccc(N2CCN(C(=O)/C=C/c3ccc4c(c3)C=CC(C)(C)O4)CC2)cc1 | rat Primary cortical neuron | cell growth or viability, MTT |  | 1 µM, 12 h | viability | 75%
CCCCCCCC/C=C\CCCCCCCCNC(=O)CP(=O)(O)O | Enterococcus faecalis | microbial growth | ATCC33186 |  | MIC | 50 µg/mL (≈ 128 µM)
Cc1cccc(CSc2nccc(OCCOc3cc(=O)oc4ccccc34)n2)c1 | Human coronavirus 229E | cytopathic effect | A549 | 25 µM | inhibition | 58.1%
CCCC(=O)CP(=O)(O)O | Enterococcus faecalis | microbial growth | ATCC33186 |  | MIC | > 200 µg/mL
CC1(C)C=Cc2cc(C(CC(=O)Nc3ccccc3)Nc3ccccc3)ccc2O1 (centres unmarked) | rat Primary cortical neuron | cell growth or viability, MTT |  | 1 µM, 12 h | viability | > 80%
CC[C@@]1(O)C[C@H](O[C@H]2C[C@H](N(C)C)[C@H](O[C@H]3C[C@H](O)[C@H](O[C@H]4CCC(=O)[C@H](C)O4)[C@H](C)O3)[C@H](C)O2)c2c(cc3c(c2O)C(=O)c2c(O)cccc2C3=O)[C@H]1C(=O)OC | Human coronavirus 229E | viral replication | Calu-3 |  | IC50 | 2340 nM
O=c1cc(OCCCOc2ccnc(SCc3ccc(F)cc3)n2)c2cc(F)ccc2o1 | Human coronavirus 229E | cytopathic effect | A549 | 25 µM | inhibition | 65.8%
COc1cc2c(cc1O)CCN[C@]21CS[C@@H]2c3c(OC(C)=O)c(C)c4c(c3[C@H](COC1=O)N1[C@@H]2[C@H]2c3c(cc(C)c(OC)c3O)C[C@@H]([C@@H]1C#N)N2C)OCO4 | Human coronavirus 229E | viral replication | Calu-3 |  | IC50 | 253 nM
CCCCCC/C=C\CCCCCCCCCC(=O)NP(=O)(O)O | Enterococcus faecalis | microbial growth | ATCC33186 |  | MIC | 200 µg/mL (≈ 553 µM)
CC1(C)C=Cc2cc(/C=C/C(=O)Nc3ccccc3)ccc2O1 | rat Primary cortical neuron | cell growth or viability, MTT |  | 1 µM, 12 h | viability | 73%
Nc1ncnc2c([C@@H]3N[C@H](CO)[C@@H](O)[C@H]3O)c[nH]c12 | Japanese encephalitis virus | viral replication, inhibitor | Vero 76 | 9.5 µM | inhibition | 9.8%
O=C(Cc1ccc2ccccc2c1)N[C@@H](Cc1ccccc1)C(=O)N[C@@H](Cc1ccccc1)C(=O)N[C@H](Cc1ccc(OP(=O)(O)O)cc1)C(=O)O | HeLa | cell growth or viability, MTT |  | 48 h | IC50 | 428000 nM
O=C(CCCCC1CCCCC1)NP(=O)(O)O | Enterococcus faecalis | microbial growth | ATCC33186 |  | MIC | > 200 µg/mL
CCC(CC)COC(=O)[C@H](C)N[P@](=O)(OC[C@H]1O[C@@](C#N)(c2ccc3c(N)ncnn23)[C@H](O)[C@@H]1O)Oc1ccccc1 | Human coronavirus 229E | viral replication | Calu-3 |  | IC50 | 110 nM
CCOC(=O)C1=C[C@@H](OC(CC)CC)[C@H](NC(C)=O)[C@@H](N)C1 | Human coronavirus 229E | viral replication | A549 |  | IC50 | 7650 nM
CCCCCCCC(=O)NP(=O)(O)O | Enterococcus faecalis | microbial growth | ATCC33186 |  | MIC | > 200 µg/mL
